One data set concerns the target GRIA1/CACNG8 (Homo sapiens, UniProt P42261+Q8WXS5). Kind of data set: Modulation of recombinant human GluA1 flop isoform/TARPgamma8 expressed in HEK293F cells assessed as blockade of glutamate-induced calcium flux by calcium 5/6 dye based FLIPR assay. It is filed as cell-based. A digest of the protocol:
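HEK-293 cells expressing a human GluA1o-γ-8 fusion construct; FLIPR calcium-flux read-out; pIC50 reported as mean and standard deviation of at least three assays run in triplicate.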
(Calcium assays in cells follow changes in intracellular calcium, usually with a dye or a luminescent sensor.)

A further data set addresses GRIA1/CACNG2 (Homo sapiens, UniProt P42261+Q9Y698). The data set can be described thus: Modulation of recombinant human GluA1 flop isoform/TARPgamma2 expressed in HEK293F cells assessed as blockade of glutamate-induced calcium flux by calcium 5/6 dye based FLIPR assay. It is filed as cell-based. The method, boiled down:
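HEK-293 cells transiently expressing human GluA1o cotransfected with γ-2; FLIPR calcium-flux read-out; pIC50 reported; n = 1, run in triplicate.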

The test system of data set [1] is Rattus norvegicus. The data set can be described thus: Ex vivo receptor occupancy at GluA/TARPgamma8 in po dosed Sprague-Dawley rat assessed as plasma concentration causing 50% reduction in [3H]JNJ-56022486 receptor labeling in hippocampus at Tmax by autoradiography. It is filed as functional, organism-based. A digest of the protocol:
(§1)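 Oral dose–response in Sprague–Dawley rats, n = 3/dose (8 doses in one study; vehicle 0.5% HPMC or 20% HP-β-CD); hippocampal occupancy measured at Tmax by ex vivo autoradiography using [3H]-12; EC50 expressed against plasma (ng/mL) or brain (ng/g) exposure, ED50 against dose.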

The nature of data set [2]: Ratio of unbound brain to plasma concentration in Sprague-Dawley rat at 1 mg/kg, iv or 5 mg/kg, po administered as single dose by LC-MS/MS analysis. The following applies: brain and plasma, read-out: K(p,uu,brain). It is filed as ADME, organism-based.
Data set [3] in a line: Protein binding in human plasma assessed as unbound fraction at 1 uM measured after 6 hrs by equilibrium dialysis method. It is filed as ADME, cell-free. A digest of the protocol:
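Human or rat plasma protein binding at 1 μM compound, expressed as fraction unbound (fub).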
In general terms: In equilibrium dialysis free small molecules cross a membrane that holds back macromolecules.

Data set [4] is described as follows: Cmax in Sprague-Dawley rat at 5 mg/kg, po administered as single dose by LC-MS/MS analysis. It is filed as ADME, organism-based. Also on record: dose 5 mg/kg, route oral. The following applies: in vivo. The method, boiled down:
(§2)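 Sprague–Dawley rats (n = 3/group) given compound as a solution in 20% HP-β-CD, 1 mg/kg i.v. and 5 mg/kg p.o.; plasma pharmacokinetics derived from these arms.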

Data set [5] is described as follows: Hepatic extraction ratio in human liver microsomes at 1 uM measured after 60 mins in presence of NADPH by LC-MS/MS analysis. It is filed as ADME, microsome. The conditions noted are these: read-out: ERH. The method, boiled down: (§3)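 Human or rat liver microsomal stability at 1 μM; results expressed as extraction ratio, i.e. predicted hepatic clearance divided by species-specific hepatic blood flow.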
(Liver microsomes are vesicles of endoplasmic reticulum, rich in cytochrome P450 enzymes.)

Data set [6] has as its system Rattus norvegicus. Kind of data set: Ex vivo receptor occupancy at GluA/TARPgamma8 in po dosed Sprague-Dawley rat assessed as brain concentration causing 50% reduction in [3H]JNJ-56022486 receptor labeling in hippocampus at Tmax by autoradiography. It is filed as functional, organism-based. A digest of the protocol:
as §1

A short description of data set [7]: Thermodynamic solubility of the compound in fasted state simulated intestinal fluid at pH 6.5 incubated under stirred condition for 3 days. The conditions noted are these: read-out: Therm_solubility.
Data set [8] is described as follows: Apparent permeability across apical to basolateral side in MDCK-MDR1 cells at 5 uM measured after 60 mins by LC-MS/MS analysis. It is filed as ADME, cell-based, Canis lupus familiaris. The conditions noted are these: dog. The method, boiled down: (§4)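 Bidirectional apparent permeability measured in Madin–Darby canine kidney cells transfected with the MDR1 (P-gp) gene; Papp reported in ×10–6 cm/s.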

Data set [9] can be described thus: Thermodynamic solubility of the compound in simulated gastric fluid at pH 1.6 incubated under stirred condition for 3 days. It is filed as physicochemical. The conditions noted are these: read-out: Therm_solubility. A digest of the protocol: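 Thermodynamic solubility (μM) determined in simulated gastric fluid at pH 1.6 and in fasted state simulated intestinal fluid at pH 6.5.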

The nature of data set [10]: Hepatic extraction ratio in rat liver microsomes at 1 uM measured after 60 mins in presence of NADPH by LC-MS/MS analysis. The following applies: read-out: ERH. It is filed as ADME, microsome. A digest of the protocol:
as §3

A short description of data set [11]: Apparent permeability across basolateral to apical side in MDCK-MDR1 cells at 5 uM measured after 60 mins by LC-MS/MS analysis. It is filed as ADME, cell-based, Canis lupus familiaris. The following applies: dog. The method, boiled down: as §4
A short description of data set [12]: Volume of distribution at steady state in Sprague-Dawley rat at 1 mg/kg, iv or 5 mg/kg, po administered as single dose by LC-MS/MS analysis. It is filed as ADME, organism-based. The following applies: in vivo, read-out: Vdss. A digest of the protocol:
(§5)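 Single 1 mg/kg i.v. dose as a solution to Sprague–Dawley rats (n = 3/group); vehicle 20% HP-β-CD in one study series, 1:1 PEG400/H2O in the other; plasma PK parameters derived.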

Data set [13] concerns Rattus norvegicus. The data set can be described thus: Ex vivo receptor occupancy at GluA/TARPgamma8 in po dosed Sprague-Dawley rat assessed as reduction in [3H]JNJ-56022486 receptor labeling in hippocampus measured within 10 mins by autoradiography. It is filed as functional.
The nature of data set [14]: Oral bioavailability in Sprague-Dawley rat at 5 mg/kg administered as single dose by LC-MS/MS analysis. It is filed as ADME, organism-based. The conditions noted are these: in vivo. The method, boiled down:
as §2

Data set [15] in a line: Clearance in Sprague-Dawley rat at 1 mg/kg, iv administered as single dose by LC-MS/MS analysis. It is filed as ADME, organism-based. The following applies: in vivo. The method, boiled down: as §5
Data set [16] is described as follows: Half life in Sprague-Dawley rat at 1 mg/kg, iv administered as single dose by LC-MS/MS analysis. The following applies: in vivo. It is filed as ADME, organism-based. A digest of the protocol: as §5

What is called pIC50 is the negative decadic logarithm of the IC50, by convention in mol/L. The term fraction unbound denotes the share of the substance not bound to proteins or other matrix. By Cmax is commonly meant the peak of the concentration-time curve. Broadly, the Papp A→B is how fast a substance crosses the layer from the apical side. As usually defined, the Papp B→A is the apparent permeability from the basolateral to the apical side of a cell layer. The term ED50 denotes the dose at which the effect has come halfway, by size or by number of responders. By clearance is commonly meant a measure of how efficiently the substance is removed, as volume per time. One may read the half-life as the time needed for the level to fall by half in the phase considered.

Structures are written as SMILES. pIC50: −log10 of the molar value. In brackets after ≈: the same amount, converted by molar mass. Some results are limits rather than exact numbers.

Sequence of GRIA1/CACNG8 (P42261 whole entry, the tested form may be a part, canonical isoform): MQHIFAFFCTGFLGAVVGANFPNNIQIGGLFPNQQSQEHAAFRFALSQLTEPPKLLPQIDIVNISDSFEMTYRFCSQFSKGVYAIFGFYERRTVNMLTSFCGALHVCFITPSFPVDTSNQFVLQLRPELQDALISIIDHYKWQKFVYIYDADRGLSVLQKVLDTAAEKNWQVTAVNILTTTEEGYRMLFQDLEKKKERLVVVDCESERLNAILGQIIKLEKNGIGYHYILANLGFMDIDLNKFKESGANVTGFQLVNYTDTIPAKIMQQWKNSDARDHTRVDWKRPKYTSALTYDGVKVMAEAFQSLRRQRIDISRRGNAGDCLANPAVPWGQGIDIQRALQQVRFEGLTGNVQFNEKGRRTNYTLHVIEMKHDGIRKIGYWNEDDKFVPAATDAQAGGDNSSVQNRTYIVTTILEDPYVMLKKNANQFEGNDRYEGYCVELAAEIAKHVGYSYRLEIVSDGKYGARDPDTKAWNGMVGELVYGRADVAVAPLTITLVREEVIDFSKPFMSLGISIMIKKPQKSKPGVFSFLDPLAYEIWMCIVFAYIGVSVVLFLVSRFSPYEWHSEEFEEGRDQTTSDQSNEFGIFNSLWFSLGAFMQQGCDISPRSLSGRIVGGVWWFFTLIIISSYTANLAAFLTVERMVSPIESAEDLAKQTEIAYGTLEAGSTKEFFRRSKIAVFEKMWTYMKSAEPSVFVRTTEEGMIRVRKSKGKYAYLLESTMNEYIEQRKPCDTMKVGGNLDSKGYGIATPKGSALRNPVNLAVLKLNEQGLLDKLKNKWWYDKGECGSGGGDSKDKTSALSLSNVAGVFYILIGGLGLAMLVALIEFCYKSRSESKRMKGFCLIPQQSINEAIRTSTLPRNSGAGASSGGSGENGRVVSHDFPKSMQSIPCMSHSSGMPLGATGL
Sequence of GRIA1/CACNG8 (Q8WXS5 whole entry, the tested form may be a part, canonical isoform): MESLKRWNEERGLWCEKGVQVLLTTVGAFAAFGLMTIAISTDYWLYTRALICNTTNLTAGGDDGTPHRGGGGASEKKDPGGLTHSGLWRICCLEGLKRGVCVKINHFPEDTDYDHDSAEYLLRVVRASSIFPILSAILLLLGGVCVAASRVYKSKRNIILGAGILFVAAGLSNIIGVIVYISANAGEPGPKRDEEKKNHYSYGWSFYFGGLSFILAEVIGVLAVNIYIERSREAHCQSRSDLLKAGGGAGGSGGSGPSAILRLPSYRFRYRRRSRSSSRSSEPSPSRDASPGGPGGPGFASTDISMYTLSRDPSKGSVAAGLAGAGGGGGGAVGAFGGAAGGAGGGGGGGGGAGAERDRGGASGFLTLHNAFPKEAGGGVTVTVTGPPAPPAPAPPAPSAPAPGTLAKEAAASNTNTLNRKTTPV
Sequence of GRIA1/CACNG2 (P42261 whole entry, canonical isoform): as the sequence (P42261 whole entry, the tested form may be a part, canonical isoform) above
Sequence of GRIA1/CACNG2 (Q9Y698 whole entry, canonical isoform): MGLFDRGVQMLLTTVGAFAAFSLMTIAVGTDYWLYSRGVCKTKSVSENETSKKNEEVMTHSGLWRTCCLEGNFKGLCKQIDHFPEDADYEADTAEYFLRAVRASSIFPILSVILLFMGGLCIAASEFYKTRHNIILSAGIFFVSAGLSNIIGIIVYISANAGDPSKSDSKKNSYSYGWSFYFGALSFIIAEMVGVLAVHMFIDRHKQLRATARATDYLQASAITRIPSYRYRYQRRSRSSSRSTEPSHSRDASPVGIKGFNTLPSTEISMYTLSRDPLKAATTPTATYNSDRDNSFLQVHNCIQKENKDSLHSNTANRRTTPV

As to `Cc1ccccc1-c1ccc2c(c1)CC(=O)N2`, the results for the pIC50 on GRIA1/CACNG8 and on GRIA1/CACNG2 were 5.60 and less than 5.00, respectively.

Take `O=c1[nH]c2ccc(-c3c(Cl)cccc3C3CC3)cc2[nH]1`: the EC50 is 0.486 µg/mL (≈ 1.71 µM) in the data set with Rattus norvegicus [1] and 1611 ng/g in the data set with Rattus norvegicus [6]. The Kp uu in data set [2] came to 0.3. Also, the fraction unbound at 6 h, 1 µM in [3] came to 0.2. Further, in data set [4], the highest level (Cmax) was 502 ng/mL. For the same compound, the hepatic extraction ratio at 1 h, 1 µM in data set [5] is less than 0.3; in data set [10] it was 0.5. The solubility thermodynamic at 72 h in data set [7] is 90 µM (≈ 25.6 µg/mL); in [9], less than 4 µM. For the same compound, the Papp A→B at 1 h, 5 µM in data set [8] is 10 ×10⁻⁶ cm/s. Also, in data set [11], the Papp B→A at 1 h, 5 µM came to 18 ×10⁻⁶ cm/s. The Vd in data set [12] is 4.6 L/kg. Besides, the ED50 with Rattus norvegicus [13] worked out at 3.2 mg/kg. Besides, the bioavailability in data set [14] worked out at 121%. The compound also gave a clearance in data set [15] of 21 mL/min/kg. Further, at GRIA1/CACNG2, the pIC50 was less than 5.00. The compound further had a half-life in data set [16] of 162 min.

For `Cc1cccc(C)c1-c1ccc2c(c1)CC(=O)N2`, on GRIA1/CACNG2, the negative logarithm of the IC50 (pIC50) was less than 5.00.

Take `O=c1[nH]c2ccc(-c3c(Cl)cccc3OC(F)(F)F)cc2o1`: at GRIA1/CACNG8, the negative-log IC50 (pIC50) is 5.60.

With `Cc1cccc(Cl)c1-c1ccc2[nH]c(=O)[nH]c2c1`, the fraction unbound at 6 h, 1 µM in data set [3] was 0.9. Besides, the hepatic extraction ratio at 1 h, 1 µM in [5] was less than 0.3; in data set [10] it was 0.6. The pIC50 at GRIA1/CACNG8 is 7.30; at GRIA1/CACNG2, less than 5.00. The results for the solubility thermodynamic at 72 h in data set [7] and in [9] were 146 µM (≈ 37.8 µg/mL) and less than 4 µM, respectively. For the same compound, the Papp A→B at 1 h, 5 µM in [8] was 25 ×10⁻⁶ cm/s. Also, the Papp B→A at 1 h, 5 µM in data set [11] was determined as 32 ×10⁻⁶ cm/s.

With `N#CCc1cccc(Cl)c1-c1ccc2[nH]c(=O)[nH]c2c1`, the hepatic extraction ratio at 1 h, 1 µM in data set [5] was less than 0.3; in [10], 0.6. The pIC50 at GRIA1/CACNG8 is 8.00; on GRIA1/CACNG2 it was less than 5.00. The solubility thermodynamic at 72 h in data set [7] was 230 µM (≈ 65.3 µg/mL); in data set [9], 26 µM (≈ 7.38 µg/mL). For the same compound, in [8], the Papp A→B at 1 h, 5 µM was 6.6 ×10⁻⁶ cm/s. In [11], the apparent permeability from basolateral to apical (Papp B→A) at 1 h, 5 µM came to 70 ×10⁻⁶ cm/s.

On to `COc1cccc(Cl)c1-c1ccc2[nH]c(=O)[nH]c2c1`, for which the hepatic extraction ratio at 1 h, 1 µM in data set [5] was 0.3; in data set [10], 0.6. In addition, the pIC50 at GRIA1/CACNG8 was 6.90; at GRIA1/CACNG2, less than 5.00. In addition, the solubility thermodynamic at 72 h was 142 µM (≈ 39 µg/mL) in data set [7] and 19 µM (≈ 5.22 µg/mL) in data set [9]. In [8], the Papp A→B at 1 h, 5 µM was found to be 26 ×10⁻⁶ cm/s. The Papp B→A at 1 h, 5 µM in data set [11] was 50 ×10⁻⁶ cm/s.

The values are drawn from ChEMBL document CHEMBL4196161, “Lead Optimization of 5-Aryl Benzimidazolone- and Oxindole-Based AMPA Receptor Modulators Selective for TARP γ-8” (ACS Med Chem Lett, 2018).
